A selection: hits, their analogues and other compounds. The true share with any hit is near 1.2%.
RanGTP-Imp inh: inhibitors of RanGTP-importin-beta interaction, primary screen, biochemical, FRET, CFP-Ran, YFP-importin-beta, homogeneous. cell-free CFP-Ran/YFP-importin-beta FRET ratio. inhibition, % (no concentration beside the values). actives 1.1% (n = 300,000). AID 2216;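 active = more than half of the replicate wells show a fall in the fluorescence ratio signal beyond about 16%, limit read from the data, passing the limit was not always enough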
Runt-CBFb FRET: blocks binding of human RUNX1 Runt domain to CBFb. Q01196+Q13951. Cerulean-Runt/Venus-CBFb FRET ratio 530/480, 1 h. inhibition, % at 20 µM. actives 0.46% (n = 220,000). AID 1496;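 active = inhibition over about 50% at 20 µM in the single-dose screen, limit read from the data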
Target sequence (Q01196 whole entry, looked up, the tested form may be a part): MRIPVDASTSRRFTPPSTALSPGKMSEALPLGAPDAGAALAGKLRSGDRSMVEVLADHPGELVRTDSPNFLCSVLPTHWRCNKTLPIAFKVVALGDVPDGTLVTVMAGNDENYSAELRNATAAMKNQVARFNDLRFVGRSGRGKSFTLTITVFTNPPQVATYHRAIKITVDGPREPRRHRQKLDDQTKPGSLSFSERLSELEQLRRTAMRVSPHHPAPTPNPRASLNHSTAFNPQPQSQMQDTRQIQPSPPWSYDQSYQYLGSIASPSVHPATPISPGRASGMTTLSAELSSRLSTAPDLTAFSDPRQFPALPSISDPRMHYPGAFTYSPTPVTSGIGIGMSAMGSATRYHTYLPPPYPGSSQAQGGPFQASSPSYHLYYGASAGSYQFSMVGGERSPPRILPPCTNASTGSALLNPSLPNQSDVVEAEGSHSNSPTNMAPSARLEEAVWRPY
Target sequence (Q13951 whole entry, looked up, the tested form may be a part): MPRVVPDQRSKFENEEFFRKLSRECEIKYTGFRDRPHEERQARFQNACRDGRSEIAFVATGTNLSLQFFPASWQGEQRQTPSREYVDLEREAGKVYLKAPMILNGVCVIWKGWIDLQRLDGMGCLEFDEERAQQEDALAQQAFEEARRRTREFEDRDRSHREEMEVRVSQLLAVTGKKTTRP
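Doses: 20 µM compound in 1% DMSO | Material: Cerulean-labeled Runt domain protein | Amount: Each fluorescent fusion protein 100 nM | Schedule: Two 1 h room-temperature incubations shielded from light | Measured by: FRET fluorescence | Evaluation: Loss of energy transfer signal | Controls: Unlabeled CBFb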
CaV13 ICDI inh: Disruptors of the CACNA1D IQ motif to Ca2+-dependent inactivation inhibitor domain association, primary screening, Förster resonance energy transfer in intact living … | HEK cells, CFP/YFP FRET ICDI-IQ, plate reader, 10 min; percent FRET-ratio fall versus neutral wells | inhibition, % at 12.3 µM | actives 0.098% (n = 340,000);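 active = mean replicate inhibition of at least 30% and at least 1% of replicates passing that level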
Runt-SMMHC FRET: inhibitors of human RUNX1 Runt domain binding to CBFb-SMMHC; actives 0.74% (n = 220,000); AID 1434; Cerulean-Runt/Venus-CBFb-SMMHC FRET ratio 530/480, 1 h; inhibition, % at 20 µM; Q01196+Q13951;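 active = mean inhibition across duplicate retests at 20 µM reaching about 50%, limit read from the data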;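 note: inhibitors lower the FRET ratio by blocking Runt binding to CBFb-SMMHC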
YIC FRET counter: counter-screen: alters YIC FRET probe signal | shares compounds with RanGTP-Imp inh | Purified YIC probe, intramolecular FRET ratio YFP/CFP | IC50, µM | actives 40% (n = 1,000) | AID 435026;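 active = fitted half-maximal inhibitory concentration no more than tenfold above the top dose tested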
Each line names hits and unclear results; the compound was inactive in the other large screens (follow-up assays come after a bar, where shown).

O=C(O)CCCCCNC(=O)c1ccccc1	none
Cc1cccc(Oc2nc(-c3cccc([N+](=O)[O-])c3)nc3ccccc23)c1C	RanGTP-Imp inh 21 | YIC FRET counter inactive
CSc1nc(-c2ccc(N(C)C)cc2)c(C#N)c(=O)n1C	RanGTP-Imp inh 16.9, Runt-SMMHC FRET 85.4 | YIC FRET counter 9.42
COc1cccc(C(=O)N2CCC[C@@H]2C(=O)N2CCC[C@H]2C(=O)NCc2ccccc2)c1	none (no result: RanGTP-Imp inh, Runt-CBFb FRET, Runt-SMMHC FRET)
C=CCN1C=CC(=CC=C(C#N)C#N)C=C1	RanGTP-Imp inh 20.9 | YIC FRET counter 16.6
O=c1[nH]c2ccccc2c(=O)c2ccccc12	none (no result: RanGTP-Imp inh, Runt-CBFb FRET, Runt-SMMHC FRET)
COCc1cc(CN2CCN(C)CC2)c(O)c2ncccc12	RanGTP-Imp inh 26.0 | YIC FRET counter inactive
COc1ccccc1CNC(=O)Cn1ccsc1=N	RanGTP-Imp inh 20.1 (no result: Runt-CBFb FRET, CaV13 ICDI inh, Runt-SMMHC FRET) | YIC FRET counter inactive
Cc1ccc(Nc2nc(N)[nH]c(=O)c2N=O)cc1	RanGTP-Imp inh 28.9 | YIC FRET counter 18.9
O=[N+]([O-])c1ccc(S(=O)(=O)Nc2nnc(C3CCCCC3)s2)cc1	RanGTP-Imp inh 19.7 (no result: Runt-CBFb FRET, Runt-SMMHC FRET) | YIC FRET counter inactive
CCC(=O)Nc1cccc(NC(=S)NC(=O)c2ccccc2Cl)c1	none
Cc1ccc(C(=O)N(CC(=O)NC2CCCC2)Cc2cccs2)s1	none
O=C1CCC(C(=O)N2CCCCO2)CN1CCc1ccccc1 (centres undefined)	none (no result: Runt-CBFb FRET, Runt-SMMHC FRET)
COc1ccccc1CNC(=O)COC(=O)C1CCN(S(=O)(=O)c2ccccc2)CC1	none (no result: Runt-CBFb FRET, Runt-SMMHC FRET)
O=C1C=C(c2cccc(O)c2)CCC1	none (no result: Runt-CBFb FRET, Runt-SMMHC FRET)
O=C(Nc1nccs1)c1cc2c(s1)-c1ccccc1OC2	none
CC(=O)Oc1ccc(Cn2c(C)c(C(=O)NCc3ccc4c(c3)OCCO4)sc2=O)cc1	none (no result: RanGTP-Imp inh, Runt-CBFb FRET, Runt-SMMHC FRET)
CCNC(=O)C1CCCN(C(=O)c2cccc(C#N)c2)CC1 (centres undefined)	none (no result: RanGTP-Imp inh, Runt-CBFb FRET, Runt-SMMHC FRET)
O=C(O)CSCC(=O)N1CCN(Cc2ccc3c(c2)OCO3)CC1	none (no result: Runt-CBFb FRET, CaV13 ICDI inh, Runt-SMMHC FRET)
CC(C)NC(=O)/C(C#N)=C/c1ccc(N(C)C)o1	RanGTP-Imp inh 41 | YIC FRET counter 6.4
Cc1ccc(-c2csc(N3CCC[C@@H]3C(=O)NCCn3c(-c4ccncc4)nc4ccccc43)n2)cc1	none (no result: Runt-CBFb FRET, Runt-SMMHC FRET)
Cc1cc2c(c(=O)n1C1CC1)C(c1cccc(Cl)c1)C(C#N)=C(N)O2 (centres undefined)	RanGTP-Imp inh 20 | YIC FRET counter inactive
CC(=O)Oc1ccc2c3c(c(=O)oc2c1)CCCC3	none (no result: Runt-CBFb FRET, Runt-SMMHC FRET)
Cn1c(C(=O)NCCN2CCOCC2)cc2c(=O)n3ccccc3nc21	none (no result: Runt-CBFb FRET, Runt-SMMHC FRET)
OCC1(Cc2cccc(Cl)c2)CCCN(Cc2ccc3cc(F)ccc3n2)C1 (centres undefined)	RanGTP-Imp inh 24.3 | YIC FRET counter inactive
O=C(COc1ccc2ccccc2c1)N[C@@H](C(=O)O)c1ccc(O)cc1	none (no result: Runt-CBFb FRET, Runt-SMMHC FRET)
CC(=O)Nc1cc(C(=O)N(C)Cc2ccco2)ccc1Sc1ccc(Cl)cc1	RanGTP-Imp inh 17.5 | YIC FRET counter inactive
CCOC(=O)/C(=N\Nc1ccc(C(C)=O)cc1)c1csc(Nc2ccccc2)n1	RanGTP-Imp inh 17.9 | YIC FRET counter inactive
CC(C)c1ccccc1NC(=O)C1C2C=CC(C2)C1C(=O)O (centres undefined)	RanGTP-Imp inh 24.2 (no result: Runt-CBFb FRET, Runt-SMMHC FRET) | YIC FRET counter inactive
CO/N=C\c1cc(C(=O)c2ccc(Cl)cc2Cl)cn1C	RanGTP-Imp inh 32 | YIC FRET counter inactive
Cc1ccccc1C(=O)Nc1ccnn1C1CCN(Cc2cnn(C)c2)CC1	none (no result: Runt-CBFb FRET, Runt-SMMHC FRET)
CCOC(=O)c1ccc(-c2ccc3c(=O)c4ccccc4n(C)c3c2)cc1F	RanGTP-Imp inh 43.7 (no result: Runt-CBFb FRET, Runt-SMMHC FRET) | YIC FRET counter 1.29
Cc1ccnc(NS(=O)(=O)c2ccc(NC(=O)c3ccc(Cl)cc3[N+](=O)[O-])cc2)n1	none (no result: Runt-CBFb FRET, Runt-SMMHC FRET)
N#CCOc1coc(CN2CCN(c3cccc(Cl)c3)CC2)cc1=O	none (no result: Runt-CBFb FRET, Runt-SMMHC FRET)
N#CC1=C(N)Oc2cc3c(cc2C1c1ccc(Cl)cc1)OCO3 (centres undefined)	RanGTP-Imp inh 29 | YIC FRET counter inactive
CC(C)CN(Cc1c(O)ccc2ccccc12)CC(C)C	RanGTP-Imp inh 20.2 | YIC FRET counter inactive
CN1CCN(C(=O)c2ccccc2Nc2ccc(SC(F)F)cc2)CC1	RanGTP-Imp inh 19 | YIC FRET counter inactive

Screening data from PubChem.
